Assay results from ChEMBL document CHEMBL2046422, “Structure-activity relationship of nonacidic quinazolinone inhibitors of human microsomal prostaglandin synthase 1 (mPGES 1)” (J Med Chem, 2012).
Values belong to the compound of their own block, whether it stands above or below them.

Key:
[1] = target: T1, Prostaglandin E synthase (Homo sapiens) (UniProt O14684); experiment: Inhibition of mPGES-1 derived from IL1beta and TNFalpha stimulated human HeLa cells microsomal fraction using PGH2 as substrate at 1 uM preincubated for 30 mins prior to substrate addition measured after 1 min by LC-MS/MS analysis relative to control
T1 sequence (whole entry): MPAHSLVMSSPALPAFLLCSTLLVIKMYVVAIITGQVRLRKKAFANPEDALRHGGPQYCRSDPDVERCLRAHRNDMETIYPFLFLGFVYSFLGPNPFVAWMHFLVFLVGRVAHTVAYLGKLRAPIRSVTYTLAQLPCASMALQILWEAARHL
Method in brief: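 Microsomes were pelleted by ultracentrifugation and resuspended in buffer with 2.5 mM GSH; protein was measured by Bradford. PGE₂ was read by LC-MS/MS after solid-phase extraction with deuterated standards; n ≥ 3.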

[2] = target: T2, Prostaglandin E synthase (Mus musculus) (UniProt Q9JM51); experiment: Inhibition of mPGES-1 derived from LPS stimulated mouse RAW264.7 cells microsomal fraction using PGH2 as substrate at 1 uM preincubated for 30 mins prior to substrate addition measured after 1 min by LC-MS/MS analysis relative to control
T2 sequence (whole entry): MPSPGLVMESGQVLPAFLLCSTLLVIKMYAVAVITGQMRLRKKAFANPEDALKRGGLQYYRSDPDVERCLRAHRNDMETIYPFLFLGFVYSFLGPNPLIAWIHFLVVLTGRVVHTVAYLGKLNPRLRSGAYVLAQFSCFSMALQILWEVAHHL
Method in brief: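 Microsomes came from RAW 264.7 cells stimulated with LPS for 16 h. They were prepared by sonication and ultracentrifugation in 0.1 M potassium phosphate, pH 7.4, with GSH and protease inhibitors, and resuspended with 2.5 mM GSH; protein was measured by Bradford. Compound was tested at the stated final concentration. PGE₂ was quantified by LC-MS/MS after solid-phase extraction with PGE₂-d₄/PGD₂-d₄ standards; SEM, n ≥ 3.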

[3] = target: T2, Prostaglandin E synthase (Mus musculus); experiment: Inhibition of mPGES-1 derived from LPS stimulated mouse NIH3T3 cells microsomal fraction using PGH2 as substrate at 1 uM preincubated for 30 mins prior to substrate addition measured after 1 min by LC-MS/MS analysis relative to control
[4] = target: T3, Prostaglandin G/H synthase 1 (Ovis aries) (UniProt P05979); experiment: Inhibition of ovine COX1-mediated PGE2 synthesis using PGH2 as substrate at 1 uM by LC-MS/MS analysis relative to control
T3 sequence (whole entry): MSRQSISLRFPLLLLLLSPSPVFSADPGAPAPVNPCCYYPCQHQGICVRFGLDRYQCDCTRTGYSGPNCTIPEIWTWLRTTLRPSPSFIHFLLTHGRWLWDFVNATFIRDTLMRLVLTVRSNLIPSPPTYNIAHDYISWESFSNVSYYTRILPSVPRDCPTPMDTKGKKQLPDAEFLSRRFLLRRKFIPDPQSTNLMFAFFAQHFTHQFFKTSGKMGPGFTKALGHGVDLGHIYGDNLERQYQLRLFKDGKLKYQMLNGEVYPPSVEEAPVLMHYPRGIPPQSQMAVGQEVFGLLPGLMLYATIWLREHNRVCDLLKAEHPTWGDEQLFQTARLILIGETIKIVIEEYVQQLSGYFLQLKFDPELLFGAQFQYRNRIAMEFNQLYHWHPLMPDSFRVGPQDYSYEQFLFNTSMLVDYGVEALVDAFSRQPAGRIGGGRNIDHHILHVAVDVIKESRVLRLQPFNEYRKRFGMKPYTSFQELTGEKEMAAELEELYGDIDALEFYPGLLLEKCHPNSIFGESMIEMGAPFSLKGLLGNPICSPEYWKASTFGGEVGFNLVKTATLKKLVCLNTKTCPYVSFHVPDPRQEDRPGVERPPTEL
Method in brief: (§1)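 Direct enzyme test with a COX inhibitor screening kit, run per the kit protocol: COX-1 was ovine, COX-2 human recombinant. […] Prostaglandins were quantified by LC-MS/MS after solid-phase extraction. Mean of n ≥ 3.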

[5] = target: T4, Prostaglandin G/H synthase 2 (Homo sapiens) (UniProt P35354); experiment: Inhibition of human recombinant COX2-mediated PGE2 synthesis using PGH2 as substrate at 1 uM by LC-MS/MS analysis relative to control; method in brief: as §1
T4 sequence (whole entry): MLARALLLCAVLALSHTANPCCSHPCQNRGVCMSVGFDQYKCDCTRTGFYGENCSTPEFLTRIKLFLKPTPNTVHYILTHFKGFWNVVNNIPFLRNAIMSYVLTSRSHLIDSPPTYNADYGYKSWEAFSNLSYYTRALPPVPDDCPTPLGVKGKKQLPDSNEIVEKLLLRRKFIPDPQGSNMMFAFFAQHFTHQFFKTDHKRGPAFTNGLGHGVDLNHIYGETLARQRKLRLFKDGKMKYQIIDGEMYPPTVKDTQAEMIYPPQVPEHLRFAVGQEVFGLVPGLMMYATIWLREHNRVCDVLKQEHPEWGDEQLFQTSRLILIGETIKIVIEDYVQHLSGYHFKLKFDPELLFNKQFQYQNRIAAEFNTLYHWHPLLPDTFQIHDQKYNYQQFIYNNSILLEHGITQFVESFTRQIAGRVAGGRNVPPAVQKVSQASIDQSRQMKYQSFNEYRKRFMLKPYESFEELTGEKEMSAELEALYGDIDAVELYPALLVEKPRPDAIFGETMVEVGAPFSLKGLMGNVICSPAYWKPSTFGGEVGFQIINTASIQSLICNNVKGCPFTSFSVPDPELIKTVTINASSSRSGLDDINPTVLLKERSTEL

HeLa = experiment: Cytotoxicity against IL1beta and TNFalpha-stimulated human HeLa cells at 1 to 10 uM after 24 hrs by WST1 assay; assay type: cell-based
Method in brief: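 HeLa cells were seeded at 3 × 10³ per well and grown 24 h at 37 °C. They were then stimulated with IL-1β (1 ng/mL) + TNFα (5 ng/mL) while treated with compound at 1, 10 or 100 μM, or DMSO, for 24 h. WST-1 was added for 90–150 min and absorbance read at 450 nm against 620 nm. Viability is percent of DMSO control, SEM, n ≥ 3.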

[6] = target: Prostaglandin G/H synthase 1 (Homo sapiens) (UniProt P23219); experiment: Inhibition of COX1 in human whole blood assessed as residual TXB2 level at 10 uM after 1 hr by LC-MS/MS analysis relative to control
Method in brief: (§2)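 Human venous blood was drawn without additives, and compound was added. Samples clotted at 37 °C for 1 h; negative controls were chilled on ice at once. After 5 min on ice, plasma was separated at 4 °C. It was mixed with H₃PO₄, EDTA, BHT and deuterated internal standards, then put through solid-phase extraction. TXB₂ and PGD₂ were measured by LC-MS/MS, relative to vehicle-treated blood.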

[7] = target: Prostaglandin G/H synthase 1 (Homo sapiens) (UniProt P23219); experiment: Inhibition of COX1 in human whole blood assessed as residual PGD2 level at 10 uM after 1 hr by LC-MS/MS analysis relative to control; method in brief: as §2
[8] = target: T4, Prostaglandin G/H synthase 2 (Homo sapiens); experiment: Inhibition of COX2 in LPS-stimulated human whole blood assessed as residual PGE2 level at 100 uM preincubated for 15 mins prior to LPS-stimulation measured after 24 hrs by LC-MS/MS analysis relative to control
Method in brief: (§3)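 Human whole blood received compound in DMSO plus acetylsalicylic acid (10 μg/mL) to block COX-1, 15 min at 37 °C. LPS (10 μg/mL final) in autologous plasma was added to induce COX-2/mPGES-1, and blood was incubated 24 h at 37 °C. Samples were chilled on ice 5 min, and plasma prostaglandins were extracted by solid-phase extraction and quantified by LC-MS/MS. Values are relative to vehicle.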

[9] = target: T5, 5-lipoxygenase/FLAP (Homo sapiens) (UniProt P09917+P20292); experiment: Inhibition of 5-lipoxygenase/FLAP in calcium ionophore-stimulated human whole blood assessed as residual LTB4 level at 10 uM preincubated for 15 mins prior to calcium ionophore-stimulation measured after 15 mins by LC-MS/MS analysis; assay type: protein-complex assay
Method in brief: (§4)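 Heparinized human whole blood (500 μL) was preincubated with compound for 15 min at 37 °C. It was then stimulated with 20 μM calcium ionophore A23187 in autologous plasma for 15 min at 37 °C and chilled on ice for 5 min. Plasma was collected by centrifugation at 4 °C. Eicosanoids were recovered by liquid–liquid extraction with deuterated internal standards and quantified by LC-MS/MS (MRM). Levels are relative to vehicle-treated blood.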

[10] = target: T4, Prostaglandin G/H synthase 2 (Homo sapiens); experiment: Inhibition of COX2 in LPS-stimulated human whole blood assessed as residual PGF2alpha level at 100 uM preincubated for 15 mins prior to LPS-stimulation measured after 24 hrs by LC-MS/MS analysis relative to control; method in brief: as §3
[11] = target: T5, 5-lipoxygenase/FLAP (Homo sapiens); experiment: Inhibition of 5-lipoxygenase/FLAP in calcium ionophore-stimulated human whole blood assessed as residual 12(s)HETE level at 10 uM preincubated for 15 mins prior to calcium ionophore-stimulation measured after 15 mins by LC-MS/MS analysis; assay type: protein-complex assay; method in brief: as §4
[12] = target: T5, 5-lipoxygenase/FLAP (Homo sapiens); experiment: Inhibition of 5-lipoxygenase/FLAP in calcium ionophore-stimulated human whole blood assessed as 5(s)HETE level at 10 uM preincubated for 15 mins prior to calcium ionophore-stimulation measured after 15 mins by LC-MS/MS analysis; assay type: protein-complex assay; set-up: scale not given: the % may be the effect or the level left; method in brief: as §4
[13] = target: T5, 5-lipoxygenase/FLAP (Homo sapiens); experiment: Inhibition of 5-lipoxygenase/FLAP in calcium ionophore-stimulated human whole blood assessed as residual 15(s)HETE level at 10 uM preincubated for 15 mins prior to calcium ionophore-stimulation measured after 15 mins by LC-MS/MS analysis; assay type: protein-complex assay; method in brief: as §4
[14] = target: T5, 5-lipoxygenase/FLAP (Homo sapiens); experiment: Inhibition of 5-lipoxygenase/FLAP in calcium ionophore-stimulated human whole blood assessed as residual (+/-)11HETE level at 10 uM preincubated for 15 mins prior to calcium ionophore-stimulation measured after 15 mins by LC-MS/MS analysis; assay type: protein-complex assay; method in brief: as §4
[15] = target: T1, Prostaglandin E synthase (Homo sapiens); experiment: Inhibition of mPGES-1 in IL1beta and TNFalpha-stimulated human HeLa cells assessed as PGE2 level after 24 hrs by LC-MS/MS analysis; assay type: cell-based
Method in brief: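 HeLa cells (2 × 10⁴) were grown 24 h at 37 °C. The medium was then replaced with IL-1β (1 ng/mL) + TNFα (5 ng/mL), or PBS for unstimulated controls, together with compound at 1, 10 or 100 μM, or DMSO, for 24 h at 37 °C. Supernatant PGE₂ was quantified by LC-MS/MS after solid-phase extraction with deuterated standards. Inhibition is percent of DMSO control corrected for unstimulated background, SEM, n ≥ 3.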

Sequence of Prostaglandin G/H synthase 1 (Homo sapiens) (P23219 whole entry): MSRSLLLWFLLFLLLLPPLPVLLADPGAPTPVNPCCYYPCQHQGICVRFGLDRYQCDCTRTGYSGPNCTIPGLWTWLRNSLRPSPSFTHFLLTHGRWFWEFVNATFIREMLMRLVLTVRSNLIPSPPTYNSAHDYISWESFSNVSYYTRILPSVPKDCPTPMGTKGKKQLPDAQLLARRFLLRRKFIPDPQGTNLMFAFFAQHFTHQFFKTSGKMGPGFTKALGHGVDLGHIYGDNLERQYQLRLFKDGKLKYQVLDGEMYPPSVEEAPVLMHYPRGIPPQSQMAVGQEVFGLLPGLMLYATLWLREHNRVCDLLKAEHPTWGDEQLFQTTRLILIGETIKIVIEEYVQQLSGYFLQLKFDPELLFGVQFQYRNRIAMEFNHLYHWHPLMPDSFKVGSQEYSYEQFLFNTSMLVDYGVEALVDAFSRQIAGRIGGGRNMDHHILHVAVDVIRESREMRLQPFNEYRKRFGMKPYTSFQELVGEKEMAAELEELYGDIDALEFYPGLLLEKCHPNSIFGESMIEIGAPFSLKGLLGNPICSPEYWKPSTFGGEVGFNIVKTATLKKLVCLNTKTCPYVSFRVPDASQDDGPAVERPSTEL

SMILES: CCCc1nc2ccc(NC(=O)c3ccccc3Cl)cc2c(=O)n1Cc1ccc(-c2ccccc2OC)cc1
inhibition [1]: 61.3%

SMILES: CCCc1nc2ccc(NC(C)=O)cc2c(=O)n1Cc1ccc(-c2cccc(Cl)c2)cc1
inhibition [1]: 14.8%

SMILES: Cc1ccc(-c2cc(C(F)(F)F)nn2-c2ccc(S(N)(=O)=O)cc2)cc1
inhibition [15]: Dose-dependent effect

SMILES: CCCc1nc2ccc(NC(=O)c3ccccc3F)cc2c(=O)n1Cc1ccc(-c2cccc(Cl)c2)cc1
inhibition [1]: 30%

SMILES: Cc1nc2ccc(NC(=O)c3ccccc3Cl)cc2c(=O)n1Cc1ccc(-c2cccc(Cl)c2)cc1
inhibition [1]: 41.9%

SMILES: CCCc1nc2ccc(NC(=O)CCc3ccccc3)cc2c(=O)n1Cc1ccc(-c2cccc(Cl)c2)cc1
inhibition [1]: 32.7%

SMILES: O=C(Cn1cnc2ccccc2c1=O)Nc1ccccc1Cl
inhibition [1]: < 0%

SMILES: CCCc1nc2ccc(NC(=O)c3ccccc3)cc2c(=O)n1Cc1ccc(-c2cccc(Cl)c2)cc1
inhibition [1]: 15.3%

Now from value to compound, other results behind:

inhibition [2]: 15.2% | inhibition [3]: 6.6% | inhibition [4]: 16.1% | inhibition [5]: < 0% | Activity [6]: 86.1% | Activity [7]: 89% | Activity [8]: 34.2% | Activity [9]: 91.3% | Activity [10]: 73.4% | Activity [11]: 82.7% | Activity [12]: 88.1% | Activity [13]: 78.3% | Activity [14]: 75.4%
SMILES: CCCc1nc2ccc(NC(=O)c3ccccc3Cl)cc2c(=O)n1Cc1ccccc1Cl
Activity (HeLa): Non-toxic

inhibition [1]: 14.1%
SMILES: CCCc1nc2ccc(NC(=O)Nc3ccccc3Cl)cc2c(=O)n1Cc1ccccc1Cl

inhibition [1]: 61.3%
SMILES: CCCc1nc2ccc(NC(=O)c3c(Cl)cccc3Cl)cc2c(=O)n1Cc1cccc(Cl)c1
